# Data from ChEMBL document CHEMBL4689842, “EUbOPEN Chemogenomics Library wave 1” (2021).
# Values joined by “and” are separate entries in the source; they are usually repeats but may differ in a detail not shown here. Equal entries are not always repeated.
# System: Fibroblast
# Experiment: Multiplex assay against human fibroblast
# Format: toxicity, cell-based
# Outline: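 Live cells were stained at seeding with Hoechst33342, BioTracker Green Microtubule Cytoskeleton Dye, MitoTracker Red and Annexin V Alexa Fluor 680, then imaged on a CQ1 microscope at 37°C and 5% CO2 after compound addition. CellPathfinder machine-learning gating split cells into Hoechst high-intensity objects or normal cells. Normal cells were split into healthy, pyknosed or fragmented nuclei, and pyknosed cells into mitotic or apoptotic. Tubulin, mitochondrial-mass and membrane-permeability phenotypes are per cents of healthy-nucleus cells.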
# [1] = 12 h, 1 µM, compound concentration 1 uM, replicate 1
# [2] = 12 h, 1 µM, compound concentration 1 uM, replicate 2
# [3] = 12 h, 10 µM, compound concentration 10 uM, replicate 1
# [4] = 12 h, 10 µM, compound concentration 10 uM, replicate 2
# [5] = 24 h, 1 µM, compound concentration 1 uM, replicate 1
# [6] = 24 h, 1 µM, compound concentration 1 uM, replicate 2
# [7] = 24 h, 10 µM, compound concentration 10 uM, replicate 1
# [8] = 24 h, 10 µM, compound concentration 10 uM, replicate 2
# [9] = 48 h, 1 µM, compound concentration 1 uM, replicate 1
# [10] = 48 h, 1 µM, compound concentration 1 uM, replicate 2
# [11] = 48 h, 10 µM, compound concentration 10 uM, replicate 1
# [12] = 48 h, 10 µM, compound concentration 10 uM, replicate 2
smiles,measurement,setting,value
COc1cc(-n2cnc3cc(-c4ccc(Cl)cc4)sc3c2=O)ccc1OCCN1CCCC1,Population Apoptotic (%),[1],52%
same,Population Fragmented Nuclei (%),[1],32%
same,Population Healthy Nuclei (%),[1],49%
same,Population Hoechst High Intensity Objects (%),[1],13%
same,Population Membrane Permeable-Phenotype (%),[1],23%
same,Population Mitochondria Different-Phenotype (%),[1],13%
same,Population Mitotic Cells (%),[1],47%
same,Population Normal (%),[1],86%
same,Population Pyknosed Nuclei (%),[1],18%
same,Population Tubulin-Different-Phenotype (%),[1],38%
same,Total Cell Count,[1],121
same,Population Apoptotic (%),[2],71%
same,Population Fragmented Nuclei (%),[2],11%
same,Population Healthy Nuclei (%),[2],77%
same,Population Hoechst High Intensity Objects (%),[2],16%
same,Population Membrane Permeable-Phenotype (%),[2],10%
same,Population Mitochondria Different-Phenotype (%),[2],44%
same,Population Mitotic Cells (%),[2],28%
same,Population Normal (%),[2],84%
same,Population Pyknosed Nuclei (%),[2],11%
same,Population Tubulin-Different-Phenotype (%),[2],34%
same,Total Cell Count,[2],78
same,Population Apoptotic (%),[3],62%
same,Population Fragmented Nuclei (%),[3],33%
same,Population Healthy Nuclei (%),[3],26%
same,Population Hoechst High Intensity Objects (%),[3],14%
same,Population Membrane Permeable-Phenotype (%),[3],21%
same,Population Mitochondria Different-Phenotype (%),[3],53%
same,Population Mitotic Cells (%),[3],37%
same,Population Normal (%),[3],85%
same,Population Pyknosed Nuclei (%),[3],40%
same,Population Tubulin-Different-Phenotype (%),[3],87%
same,Total Cell Count,[3],141
same,Population Apoptotic (%),[4],26%
same,Population Fragmented Nuclei (%),[4],22%
same,Population Healthy Nuclei (%),[4],57%
same,Population Hoechst High Intensity Objects (%),[4],8%
same,Population Membrane Permeable-Phenotype (%),[4],34%
same,Population Mitochondria Different-Phenotype (%),[4],93%
same,Population Mitotic Cells (%),[4],73%
same,Population Normal (%),[4],91%
same,Population Pyknosed Nuclei (%),[4],19%
same,Population Tubulin-Different-Phenotype (%),[4],97%
same,Total Cell Count,[4],75
same,Population Apoptotic (%),[5],38%
same,Population Fragmented Nuclei (%),[5],36%
same,Population Healthy Nuclei (%),[5],47%
same,Population Hoechst High Intensity Objects (%),[5],17%
same,Population Membrane Permeable-Phenotype (%),[5],17%
same,Population Mitochondria Different-Phenotype (%),[5],5%
same,Population Mitotic Cells (%),[5],61%
same,Population Normal (%),[5],82%
same,Population Pyknosed Nuclei (%),[5],15%
same,Population Tubulin-Different-Phenotype (%),[5],32%
same,Total Cell Count,[5],142
same,Population Apoptotic (%),[6],62%
same,Population Fragmented Nuclei (%),[6],16%
same,Population Healthy Nuclei (%),[6],71%
same,Population Hoechst High Intensity Objects (%),[6],10%
same,Population Membrane Permeable-Phenotype (%),[6],6%
same,Population Mitochondria Different-Phenotype (%),[6],25%
same,Population Mitotic Cells (%),[6],37%
same,Population Normal (%),[6],89%
same,Population Pyknosed Nuclei (%),[6],12%
same,Population Tubulin-Different-Phenotype (%),[6],21%
same,Total Cell Count,[6],83
same,Population Apoptotic (%),[7],92%
same,Population Fragmented Nuclei (%),[7],32%
same,Population Healthy Nuclei (%),[7],15%
same,Population Hoechst High Intensity Objects (%),[7],16%
same,Population Membrane Permeable-Phenotype (%),[7],25%
same,Population Mitochondria Different-Phenotype (%),[7],43%
same,Population Mitotic Cells (%),[7],7%
same,Population Normal (%),[7],83%
same,Population Pyknosed Nuclei (%),[7],51%
same,Population Tubulin-Different-Phenotype (%),[7],93%
same,Total Cell Count,[7],125
same,Population Apoptotic (%),[8],47%
same,Population Fragmented Nuclei (%),[8],24%
same,Population Healthy Nuclei (%),[8],52%
same,Population Hoechst High Intensity Objects (%),[8],14%
same,Population Membrane Permeable-Phenotype (%),[8],42%
same,Population Mitochondria Different-Phenotype (%),[8],89%
same,Population Mitotic Cells (%),[8],52%
same,Population Normal (%),[8],85%
same,Population Pyknosed Nuclei (%),[8],23%
same,Population Tubulin-Different-Phenotype (%),[8],81%
same,Total Cell Count,[8],74
same,Population Apoptotic (%),[9],81%
same,Population Fragmented Nuclei (%),[9],39%
same,Population Healthy Nuclei (%),[9],48%
same,Population Hoechst High Intensity Objects (%),[9],18%
same,Population Membrane Permeable-Phenotype (%),[9],9%
same,Population Mitochondria Different-Phenotype (%),[9],4%
same,Population Mitotic Cells (%),[9],18%
same,Population Normal (%),[9],81%
same,Population Pyknosed Nuclei (%),[9],11%
same,Population Tubulin-Different-Phenotype (%),[9],22%
same,Total Cell Count,[9],166
same,Population Apoptotic (%),[10],33%
same,Population Fragmented Nuclei (%),[10],36%
same,Population Healthy Nuclei (%),[10],61%
same,Population Hoechst High Intensity Objects (%),[10],15%
same,Population Membrane Permeable-Phenotype (%),[10],16%
same,Population Mitochondria Different-Phenotype (%),[10],3%
same,Population Mitotic Cells (%),[10],66%
same,Population Normal (%),[10],84%
same,Population Pyknosed Nuclei (%),[10],2%
same,Population Tubulin-Different-Phenotype (%),[10],51%
same,Total Cell Count,[10],160
same,Population Apoptotic (%),[11],93%
same,Population Fragmented Nuclei (%),[11],52%
same,Population Healthy Nuclei (%),[11],26%
same,Population Hoechst High Intensity Objects (%),[11],37%
same,Population Membrane Permeable-Phenotype (%),[11],23%
same,Population Mitochondria Different-Phenotype (%),[11],47%
same,Population Mitotic Cells (%),[11],6%
same,Population Normal (%),[11],62%
same,Population Pyknosed Nuclei (%),[11],20%
same,Population Tubulin-Different-Phenotype (%),[11],85%
same,Total Cell Count,[11],124
same,Population Apoptotic (%),[12],63%
same,Population Fragmented Nuclei (%),[12],36%
same,Population Healthy Nuclei (%),[12],53%
same,Population Hoechst High Intensity Objects (%),[12],32%
same,Population Mitochondria Different-Phenotype (%),[12],30%
same,Population Mitotic Cells (%),[12],36%
same,Population Normal (%),[12],67%
same,Population Pyknosed Nuclei (%),[12],9%
same,Total Cell Count,[12],167
NC(=O)Nc1cc(-c2cccc(F)c2)sc1C(=O)N[C@H]1CCCNC1 [AZD-7762],Population Apoptotic (%),[1],69%
same,Population Fragmented Nuclei (%),[1],20%
same,Population Healthy Nuclei (%),[1],62%
same,Population Hoechst High Intensity Objects (%),[1],14%
same,Population Membrane Permeable-Phenotype (%),[1],8%
same,Population Mitochondria Different-Phenotype (%),[1],0%
same,Population Mitotic Cells (%),[1],30%
same,Population Normal (%),[1],85%
same,Population Pyknosed Nuclei (%),[1],17%
same,Population Tubulin-Different-Phenotype (%),[1],1%
same,Total Cell Count,[1],226
same,Population Apoptotic (%),[2],60%
same,Population Fragmented Nuclei (%),[2],42%
same,Population Healthy Nuclei (%),[2],49%
same,Population Hoechst High Intensity Objects (%),[2],29%
same,Population Membrane Permeable-Phenotype (%),[2],16%
same,Population Mitochondria Different-Phenotype (%),[2],3%
same,Population Mitotic Cells (%),[2],40%
same,Population Normal (%),[2],70%
same,Population Pyknosed Nuclei (%),[2],8%
same,Population Tubulin-Different-Phenotype (%),[2],13%
same,Total Cell Count,[2],87
same,Population Apoptotic (%),[3],73% and 68%
same,Population Fragmented Nuclei (%),[3],47% and 34%
same,Population Healthy Nuclei (%),[3],35% and 51%
same,Population Hoechst High Intensity Objects (%),[3],16% and 18%
same,Population Membrane Permeable-Phenotype (%),[3],6% and 7%
same,Population Mitochondria Different-Phenotype (%),[3],3%
same,Population Mitotic Cells (%),[3],26% and 31%
same,Population Normal (%),[3],83% and 81%
same,Population Pyknosed Nuclei (%),[3],17% and 14%
same,Total Cell Count,[3],106 and 295
same,Population Apoptotic (%),[4],46% and 44%
same,Population Fragmented Nuclei (%),[4],22% and 60%
same,Population Healthy Nuclei (%),[4],25% and 27%
same,Population Membrane Permeable-Phenotype (%),[4],21% and 20%
same,Population Mitotic Cells (%),[4],53% and 55%
same,Population Normal (%),[4],94% and 67%
same,Population Tubulin-Different-Phenotype (%),[4],21% and 35%
same,Total Cell Count,[4],79 and 110
same,Population Apoptotic (%),[5],61%
same,Population Fragmented Nuclei (%),[5],25%
same,Population Healthy Nuclei (%),[5],62%
same,Population Hoechst High Intensity Objects (%),[5],14%
same,Population Membrane Permeable-Phenotype (%),[5],11%
same,Population Mitochondria Different-Phenotype (%),[5],1%
same,Population Mitotic Cells (%),[5],38%
same,Population Normal (%),[5],85%
same,Population Pyknosed Nuclei (%),[5],12%
same,Population Tubulin-Different-Phenotype (%),[5],2%
same,Total Cell Count,[5],238
same,Population Apoptotic (%),[6],0%
same,Population Fragmented Nuclei (%),[6],40%
same,Population Healthy Nuclei (%),[6],60%
same,Population Hoechst High Intensity Objects (%),[6],26%
same,Population Membrane Permeable-Phenotype (%),[6],10%
same,Population Mitochondria Different-Phenotype (%),[6],0%
same,Population Mitotic Cells (%),[6],0%
same,Population Normal (%),[6],73%
same,Population Pyknosed Nuclei (%),[6],0%
same,Population Tubulin-Different-Phenotype (%),[6],10%
same,Total Cell Count,[6],68
same,Population Apoptotic (%),[7],37% and 82%
same,Population Fragmented Nuclei (%),[7],47% and 41%
same,Population Healthy Nuclei (%),[7],44% and 47%
same,Population Hoechst High Intensity Objects (%),[7],27% and 14%
same,Population Mitochondria Different-Phenotype (%),[7],4% and 0%
same,Population Normal (%),[7],72% and 85%
same,Population Pyknosed Nuclei (%),[7],8% and 10%
same,Total Cell Count,[7],129 and 316
same,Population Apoptotic (%),[8],57% and 92%
same,Population Healthy Nuclei (%),[8],32% and 16%
same,Population Hoechst High Intensity Objects (%),[8],29% and 20%
same,Population Membrane Permeable-Phenotype (%),[8],100%
same,Population Normal (%),[8],70% and 80%
same,Population Pyknosed Nuclei (%),[8],66%
same,Total Cell Count,[8],115 and 75
same,Population Apoptotic (%),[11],25%
same,Population Fragmented Nuclei (%),[11],59%
same,Population Healthy Nuclei (%),[11],36%
same,Population Hoechst High Intensity Objects (%),[11],31%
same,Population Membrane Permeable-Phenotype (%),[11],17%
same,Population Mitochondria Different-Phenotype (%),[11],4%
same,Population Mitotic Cells (%),[11],75%
same,Population Normal (%),[11],68%
same,Population Pyknosed Nuclei (%),[11],3%
same,Population Tubulin-Different-Phenotype (%),[11],24%
same,Total Cell Count,[11],162
same,Population Apoptotic (%),[12],100%
same,Population Healthy Nuclei (%),[12],37%
same,Population Hoechst High Intensity Objects (%),[12],13%
same,Population Mitochondria Different-Phenotype (%),[12],2%
same,Population Mitotic Cells (%),[12],0%
same,Population Normal (%),[12],86%
same,Population Pyknosed Nuclei (%),[12],2%
same,Population Tubulin-Different-Phenotype (%),[12],14%
same,Total Cell Count,[12],126
